In ChEMBL document CHEMBL5712077, “Secreted heat shock protein 90 promotes prostate cancer stem cell heterogeneity” (Oncotarget, 2017):
Active and inactive are the calls of the source. The calls are words filed in the database; no cut-off is given here.

Columns and labels:
Conditions in all cases: time 3.0 day
[1] = target: Histone-lysine N-methyltransferase EZH2 (Homo sapiens) (UniProt Q15910); assay: Inhibition of EZH2 in human DU-145 cells expressing Hsp90 assessed as decrease in spheroid growth at 500 nM for 3 days and cells were treated post-spheroid suspension by microscopic analysis; type: cell-based
Sequence of Histone-lysine N-methyltransferase EZH2 (Homo sapiens) (Q15910 whole entry, looked up): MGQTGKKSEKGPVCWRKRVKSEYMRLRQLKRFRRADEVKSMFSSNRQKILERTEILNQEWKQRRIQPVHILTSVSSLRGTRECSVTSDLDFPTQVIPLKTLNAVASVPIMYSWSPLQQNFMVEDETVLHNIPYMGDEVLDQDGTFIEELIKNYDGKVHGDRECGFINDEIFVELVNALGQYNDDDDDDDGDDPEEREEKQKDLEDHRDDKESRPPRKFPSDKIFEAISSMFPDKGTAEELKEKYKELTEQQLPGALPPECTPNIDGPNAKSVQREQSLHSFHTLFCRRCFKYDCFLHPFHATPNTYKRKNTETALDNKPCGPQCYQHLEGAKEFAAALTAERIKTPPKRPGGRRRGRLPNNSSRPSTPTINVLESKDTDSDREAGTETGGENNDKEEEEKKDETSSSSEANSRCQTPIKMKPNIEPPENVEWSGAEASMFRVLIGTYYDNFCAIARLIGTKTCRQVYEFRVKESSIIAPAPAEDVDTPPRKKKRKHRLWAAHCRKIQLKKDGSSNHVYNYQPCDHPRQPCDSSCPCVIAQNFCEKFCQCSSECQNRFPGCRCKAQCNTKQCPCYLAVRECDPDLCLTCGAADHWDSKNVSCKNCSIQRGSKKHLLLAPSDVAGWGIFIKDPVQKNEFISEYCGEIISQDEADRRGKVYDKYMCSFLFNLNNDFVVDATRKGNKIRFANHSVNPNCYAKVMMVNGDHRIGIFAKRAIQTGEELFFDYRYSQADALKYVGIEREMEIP
Procedure, shortened: (§1)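 Spheroid passaging with inhibitor exposure. Pre-treatment: inhibitor given for 3 days before suspension. Post-treatment: inhibitor given at initial suspension. Continuous: 3-day pre-treatment, then kept on inhibitor in spheroid culture. Cells seeded at 2000 per well in low-attachment plates in DMEM/F12 with N2 and B27. Spheres of at least 5 cells counted at day 10-14 for each passage. Compared with untreated cells by Student's t-test.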

[2] = target: Histone-lysine N-methyltransferase EZH2 (Homo sapiens) (UniProt Q15910); assay: Inhibition of EZH2 in human DU-145 cells expressing Hsp90 assessed as reduction in side population at 500 nM after 3 days by Hoechst staining based flow cytometry; type: cell-based
Procedure, shortened: (§2)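 Side population by flow cytometry after 3 days of inhibitor treatment. Cells at 1 x 10^6/mL in culture medium were stained with Hoechst 33342 at 5 ug/mL for 2 h at 37C, protected from light. Propidium iodide excluded dead cells. UV laser; Hoechst red 620 nm against blue 448 nm. Gate set on 50 uM verapamil controls. At least three repeats, Student's t-test.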

[3] = target: Histone-lysine N-methyltransferase EZH2 (Homo sapiens) (UniProt Q15910); assay: Inhibition of EZH2 in human ARCaPE cells expressing Hsp90 assessed as decrease in spheroid growth at 500 nM for 3 days and cells were treated under continuous condition by microscopic analysis; type: cell-based; procedure, shortened: as §1
[4] = target: Histone-lysine N-methyltransferase EZH2 (Homo sapiens) (UniProt Q15910); assay: Inhibition of EZH2 in human ARCaPE cells expressing Hsp90 assessed as reduction in side population at 500 nM after 3 days by Hoechst staining based flow cytometry; type: cell-based; procedure, shortened: as §2
[5] = target: Histone-lysine N-methyltransferase EZH2 (Homo sapiens) (UniProt Q15910); assay: Inhibition of EZH2 in human ARCaPE cells expressing Hsp90 assessed as decrease in spheroid growth at 500 nM for 3 days and cells were treated post-spheroid suspension by microscopic analysis; type: cell-based; procedure, shortened: as §1
[6] = target: Histone-lysine N-methyltransferase EZH2 (Homo sapiens) (UniProt Q15910); assay: Inhibition of EZH2 in human DU-145 cells expressing Hsp90 assessed as decrease in spheroid growth at 500 nM for 3 days and cells were treated under continuous condition by microscopic analysis; type: cell-based; procedure, shortened: as §1
[7] = target: Histone-lysine N-methyltransferase EZH2 (Homo sapiens) (UniProt Q15910); assay: Inhibition of EZH2 in human ARCaPE cells expressing Hsp90 assessed as decrease in spheroid growth at 500 nM for 3 days and cells were treated pre-spheroid suspension by microscopic analysis; type: cell-based; procedure, shortened: as §1
[8] = target: Histone-lysine N-methyltransferase EZH2 (Homo sapiens) (UniProt Q15910); assay: Inhibition of EZH2 in human DU-145 cells expressing Hsp90 assessed as decrease in spheroid growth at 500 nM for 3 days and cells were treated pre-spheroid suspension by microscopic analysis; type: cell-based; procedure, shortened: as §1
DU-145 [9] = assay: Inhibition of extracellular Hsp90 in human DU145 cells expressing Hsp90 assessed as decrease in spheroid growth at 1 uM for 3 days and cells were treated under continuous condition by microscopic analysis; type: cell-based; procedure, shortened: as §1
ARCaPE [10] = assay: Inhibition of extracellular Hsp90 in human ARCaPE cells expressing Hsp90 assessed as increase in spheroid growth at 1 uM for 3 days and cells were treated post spheroid suspension by microscopic analysis; type: cell-based; procedure, shortened: as §1
DU-145 [11] = assay: Inhibition of extracellular Hsp90 in human DU145 cells expressing Hsp90 assessed as decrease in spheroid growth at 1 uM for 3 days and cells were treated pre-spheroid suspension by microscopic analysis; type: cell-based; procedure, shortened: as §1
DU-145 [12] = assay: Inhibition of extracellular Hsp90 in human DU-145 cells expressing Hsp90 assessed as reduction in side population ast 1 uM after 3 days by Hoechst staining based flow cytometry; type: cell-based; procedure, shortened: as §2
ARCaPE [13] = assay: Inhibition of extracellular Hsp90 in human ARCaPE cells expressing Hsp90 assessed as decrease in spheroid growth at 1 uM for 3 days and cells were treated under continuous condition by microscopic analysis; type: cell-based; procedure, shortened: as §1
M12 = assay: Inhibition of extracellular Hsp90 in human M12 cells expressing Hsp90 assessed as reduction in side population ast 1 uM after 3 days by Hoechst staining based flow cytometry
ARCaPE [14] = assay: Inhibition of extracellular Hsp90 in human ARCaPE cells expressing Hsp90 assessed as decrease in spheroid growth at 1 uM for 3 days and cells were treated pre-spheroid suspension by microscopic analysis; type: cell-based; procedure, shortened: as §1

| inhibition [1] | inhibition [2] | inhibition [3] | inhibition [4] | inhibition [5] | inhibition [6] | inhibition [7] | inhibition [8] | SMILES | inhibition (DU-145 [9]) | inhibition (ARCaPE [10]) | inhibition (DU-145 [11]) | inhibition (DU-145 [12]) | inhibition (ARCaPE [13]) | inhibition (M12) | inhibition (ARCaPE [14]) |
| --- | --- | --- | --- | --- | --- | --- | --- | --- | --- | --- | --- | --- | --- | --- | --- |
| Active | Active | Active | Active | Active | Active | Active | Active | CCCc1cc(C)[nH]c(=O)c1CNC(=O)c1cc(-c2ccnc(N3CCN(C)CC3)c2)cc2c1cnn2C(C)C | – | – | – | – | – | – | – |
| – | – | – | – | – | – | – | – | COC1=C2C[C@@H](C)C[C@H](OC)[C@H](O)[C@@H](C)/C=C(\C)[C@H](OC(N)=O)[C@@H](OC)/C=C\C=C(/C)C(=O)NC(=CC1=O)C2=O | Active | inactive | Active | Active | Active | Active | Active |
